Bioassay records from PubChem BioAssay.
UPR CHOP act – activators of apoptotic arm of unfolded protein response (CHOP); AID 449763; 330,000 compounds, 0.34% hits; CHO-CHOP luciferase reporter, UPR activation, luminescence; percent of tunicamycin response over DMSO baseline; activation, % at 10 µM;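 active means at 10 µM dose, activation of 40% or more, normalized to positive control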;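 further: 100% = tunicamycin at 10 µg/mL and 0% = DMSO alone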
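System: CHO-CHOP luciferase reporter cell line; amount: 500 cells/well; buffer or medium: F12 medium containing 10% fetal bovine serum; incubation: 6 h compound exposure at 37 °C after overnight seeding; measured by: luciferase luminescence after 10 min with Steady-Glo reagent; evaluation: % reporter activation, DMSO baseline versus tunicamycin full activation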
Apaf-1 inh – blocks human Apaf-1 apoptosome activity. reconstituted apoptosome caspase-3 activity, DEVD-Rh110 fluorescence. AID 489030. 330,000 compounds, 0.71% hits. O14727. inhibition, % at 20 µM; active means inhibition of at least 40% at 20 µM;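 further: plate controls were DMSO wells for no effect and DEVD-CHO caspase inhibitor wells for full effect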
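System – cell-free apoptosome with Apaf-1, procaspase-3 and caspase-9 · Buffer or medium – pH 7.5 Hepes buffer with CHAPS, BSA, DTT · Also added – cytochrome c with DEVD-Rh110 · Times – 30 min compound preincubation, 50 min activation, room temperature · Technique – Rh110 fluorescence intensity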
Mdm2 MdmX PPI – disrupts the human Mdm2-MdmX interaction; O15151+Q00987; SaOS-2 split-luciferase Mdm2/MdmX complementation, luminescence; AID 485346; 330,000 compounds, 3% hits; inhibition, % at 8 µM;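 active means inhibition of at least 50% at 8 µM in the primary screen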
XBP1 UPR activ – activators of adaptive arm of unfolded protein response (XBP1). CHO-XBP1 luciferase reporter, IRE1-XBP1 UPR activation, luminescence; percent of tunicamycin response, DMSO as zero. activation, % at 20 µM. 330,000 compounds, 0.33% hits. AID 463104;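 active means versus positive control, 20 µM dose yields 30% or more activation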;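 further: 100% = tunicamycin at 10 µg/mL and 0% = DMSO only wells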
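Material: IRE1-XBP1 luciferase reporter CHO line / Quantity: one thousand reporter cells per well / Buffer or medium: F12 with 10% serum / Compound: 20 µM single concentration, DMSO 1% / Times: 6 h treatment, 37 °C / Detection: Steady-Glo luciferase glow luminescence, 10 min after reagent addition / Benchmarks: tunicamycin high, DMSO low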
UBC13 inh – blocks human UBC13 polyubiquitin chain formation | P61088 | TR-FRET | inhibition, % at 20 µM | 330,000 compounds, 0.47% hits; in the data active means inhibition above about 45%, passing the limit was not always enough
Target sequence (P61088 whole entry, looked up): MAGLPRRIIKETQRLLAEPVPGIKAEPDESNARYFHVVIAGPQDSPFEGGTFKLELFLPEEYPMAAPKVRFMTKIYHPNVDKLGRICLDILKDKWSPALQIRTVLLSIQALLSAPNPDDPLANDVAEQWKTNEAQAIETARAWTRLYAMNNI
Mdm2 MdmX conf – human Mdm2/MdmX binding inhibition, confirmed; shares compounds with Mdm2 MdmX PPI; luminescent assay; inhibition, % at 8 µM; 10,000 compounds, 55% hits; AID 489028; in the data active means inhibition above about 40%
FLuc counter – counter-screen for Mdm2/MdmX inhibitors: full-length luciferase. inhibition, % at 8 µM. shares compounds with Mdm2 MdmX PPI. SaOS-2 full-length luciferase counterscreen, luminescence. 6,200 compounds, 77% hits;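 active means mean inhibition at 8 µM reaching about 37%, which flags the compound as non-specific, limit read from the data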;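 further: p53-null SaOS-2 cells with luciferase driven by a doxycycline-inducible promoter; compound on cells about two nights before reading with doxycycline added after day one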
Apaf-1 inh conf2 – Apaf-1 inhibition, single-dose confirmed. shares compounds with Apaf-1 inh. reconstituted apoptosome, caspase-3 DEVD-Rh110 fluorescence. inhibition, % at 20 µM. 1,800 compounds, 25% hits. AID 504614;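 active means mean inhibition of at least 40% at 20 µM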;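 further: plate controls were DMSO wells for no effect and DEVD-CHO caspase inhibitor control wells for full effect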
Rh110 quench – interferes with Rh110 fluorescence, flagging false Apaf-1 inhibitors. AID 504615. shares compounds with Apaf-1 inh. 1,800 tested, under 10 active. Rh110 fluorescence interference, quenched caspase reaction. activation (fluorescence interference), % at 20 µM;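 active means signal rise of 40% or more at 20 µM, treated as a fluorescence artifact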
Fluor interf inh – Apaf-1 inhibitor counter-screen fluorescence artifact; shares compounds with Apaf-1 inh; fluorescence interference counterscreen, Apaf-1 assay format; IC50, µM; 460 tested, under 10 active; AID 588538; call rule not given here
The depositor's hits bear a star; . = no result shown. The list is not random: actives were taken first. Their share in the collection is about 4.1%.

SMILES	UPR CHOP act	Apaf-1 inh	Mdm2 MdmX PPI	XBP1 UPR activ	UBC13 inh	Mdm2 MdmX conf	FLuc counter	Apaf-1 inh conf2	Rh110 quench	others
CCc1nc(N2CCN(C(C)=O)CC2)c2c3c(sc2n1)CC(C(C)(C)C)CC3 (stereo unspecified)	9	42*	72*	-4	22	25	63*	31	10
CCCCN(CCCC)C(=S)N/N=C/c1c(C)[nH]n(-c2ccccc2)c1=O	-4	57*	84*	3	-44	78*	45*	-3	16
Cc1ccc2oc(C(=O)NCc3ncc(C)[nH]3)c(C)c2c1	1	14	35	-4	-8	.	.	.	.
Cc1csc2nc(O)c(C(=O)NCCC3=CCCCC3)c(=O)n12	-2	24	39	-2	-2	.	.	.	.
O=C1C(N2CCOCC2)=C(n2nnc3ccccc32)C(=O)c2ccccc21	4	94*	73*	-5	-176	33	.	97*	10	Fluor interf inh=>100
Cc1cc(C)cc(NC(=O)C2CCN(S(=O)(=O)c3ccc4c(c3)NC(=O)C(C)S4)CC2)c1 (stereo unspecified)	-1	18	47	-9	2	.	.	.	.
CCCCCn1c(N2CCC(Cc3ccccc3)CC2)nc2c1c(=O)[nH]c(=O)n2C	1	46*	58*	18	17	5	.	32	11
Cc1coc2c1C(=O)C(=O)c1c-2ccc2c1CCCC2(C)C	7	77*	53*	8	-81	6	.	59*	10	Fluor interf inh=>100
Cc1cccc(Nc2nnc(SCC(=O)NC(=O)Nc3ccc4c(c3)OCCO4)s2)c1	2	-6	91*	-3	6	24	.	.	.
COc1ccc(NC(=O)CSCC(=O)N(C)Cc2ccc3c(c2)OCCO3)cc1	-1	13	13	-3	-1	.	.	.	.
CCN(c1ccccc1)S(=O)(=O)c1ccc(Cl)c(NC(=O)Nc2ccc(Cl)cc2C#N)c1	4	40*	99*	2	-9	99*	56*	44*	-4	Fluor interf inh=>100
CC(=O)c1ccc(NC(=O)NC2CC(=O)N(c3ccc4c(c3)OCCO4)C2)cc1 (stereo unspecified)	2	-15	-2	-2	-2	.	.	.	.
COc1ccc(/C=N/NC(=O)CCn2cnc(-c3ccccc3)c2-c2ccccc2)cc1	2	54*	58*	15	11	72*	96*	44*	11	Fluor interf inh=>100
CC(OC(=O)Cn1cnc2c1c(=O)n(C)c(=O)n2C)C(=O)NC(C)c1ccc(Cl)cc1Cl (stereo unspecified)	-1	7	9	-2	6	.	.	.	.
CC(C)Cn1c(N)c(C(=O)NCC2CCCO2)c2nc3ccccc3nc21 (stereo unspecified)	2	65*	52*	0	-7	21	.	30	10
O=c1cc(N/N=C/c2ccccc2)[nH]c(=O)[nH]1	3	68*	70*	5	-33	21	.	43*	8	Fluor interf inh=>100
CCN1/C(=C/C=C/c2sc3ccccc3[n+]2CC)Sc2ccccc21	-7	90*	96*	-12	2	85*	17	51*	16	Fluor interf inh=>100
Cc1cccc(NC(=O)CNC(=O)CSc2nc(N)cc(N)n2)c1C	1	1	-4	-3	2	.	.	.	.
COc1cc(COCC(O)CN2CCN(CCN3C(=O)c4cccc5cccc(c45)C3=O)CC2)cc(OC)c1OC (stereo unspecified)	0	-6	-15	-4	26	.	.	.	.
